Entries after “also recorded” stand apart in the source; their conditions may differ. Read-outs that look alike come from different tables or passages of the source.
What was measured:
[1] = type: in vitro ADME, mouse
recombinant rat Nln = recombinant rat Nln (Rattus norvegicus, UniProt P42676); assay: Nln activation, continuous quenched fluorescence substrate; type: biochemical
[2] = system: co-culture of primary mouse astrocytes and immortalized mouse endothelial cells (bEnd3); type: in vitro ADME; details: ratio of Pe values
[3] = molecular target: human angiotensin-converting enzyme (Homo sapiens, UniProt P12821); assay: Peptidase selectivity: ACE, fluorogenic substrate; type: biochemical; details: eight-point concentration–response up to 300 μM; substrate 10 μM
Sequence of human angiotensin-converting enzyme (P12821 30-1306): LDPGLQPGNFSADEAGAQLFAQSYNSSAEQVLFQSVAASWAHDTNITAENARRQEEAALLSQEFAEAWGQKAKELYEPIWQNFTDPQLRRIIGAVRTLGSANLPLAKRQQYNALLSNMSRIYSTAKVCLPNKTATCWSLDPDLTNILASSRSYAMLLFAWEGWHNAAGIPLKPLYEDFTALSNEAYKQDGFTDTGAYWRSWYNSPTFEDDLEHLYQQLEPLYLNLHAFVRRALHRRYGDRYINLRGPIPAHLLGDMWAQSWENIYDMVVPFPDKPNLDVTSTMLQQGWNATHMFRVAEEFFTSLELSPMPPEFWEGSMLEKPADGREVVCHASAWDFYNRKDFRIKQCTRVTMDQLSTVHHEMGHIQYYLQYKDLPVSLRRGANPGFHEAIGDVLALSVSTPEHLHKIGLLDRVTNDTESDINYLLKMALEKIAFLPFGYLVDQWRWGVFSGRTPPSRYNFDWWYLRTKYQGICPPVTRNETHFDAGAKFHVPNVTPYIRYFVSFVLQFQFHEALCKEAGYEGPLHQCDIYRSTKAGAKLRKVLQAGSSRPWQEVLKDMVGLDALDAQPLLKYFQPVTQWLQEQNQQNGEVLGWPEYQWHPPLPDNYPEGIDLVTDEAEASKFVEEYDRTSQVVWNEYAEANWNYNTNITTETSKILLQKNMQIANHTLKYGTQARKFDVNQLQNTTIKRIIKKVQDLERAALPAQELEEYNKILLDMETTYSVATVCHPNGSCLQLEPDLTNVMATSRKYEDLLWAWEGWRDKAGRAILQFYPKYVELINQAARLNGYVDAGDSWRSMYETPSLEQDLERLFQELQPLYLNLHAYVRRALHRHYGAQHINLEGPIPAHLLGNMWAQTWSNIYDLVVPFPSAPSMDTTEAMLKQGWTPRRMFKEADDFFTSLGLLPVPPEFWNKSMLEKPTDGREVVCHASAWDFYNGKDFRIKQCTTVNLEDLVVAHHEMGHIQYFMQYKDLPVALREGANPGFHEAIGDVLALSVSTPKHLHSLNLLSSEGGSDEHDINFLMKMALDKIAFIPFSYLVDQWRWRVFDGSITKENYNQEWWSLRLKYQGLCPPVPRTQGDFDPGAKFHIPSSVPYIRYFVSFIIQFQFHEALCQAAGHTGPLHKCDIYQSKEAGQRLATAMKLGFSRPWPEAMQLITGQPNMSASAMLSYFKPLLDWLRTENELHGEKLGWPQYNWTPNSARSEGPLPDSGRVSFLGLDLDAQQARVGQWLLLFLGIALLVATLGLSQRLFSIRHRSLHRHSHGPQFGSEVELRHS
In short: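 Continuous fluorogenic assay with recombinant human ACE in artificial CSF at 37 °C. Test compound (from 30–50 mM DMSO stocks) was preincubated with enzyme for 10 min. The reaction was started with Mca-[…]Dnp)-OH (10 µM), and fluorescence (ex 320/em 405 nm) was read continuously for 20 min; n = 4.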

[4] = molecular target: Rat recombinant neurolysin (Rattus norvegicus, UniProt P42676); assay: Hydrolysis of endogenous substrates BK and NT by Nln, LC-MS/MS; type: biochemical; details: compound 10 or 30 μM, Nln 0.5 nM; for hydrolysis of BK by Nln, formation of BK-(1–5): BK 20 μM; for hydrolysis of NT by Nln, formation of NT-(1–10): NT 20 μM
Sequence of Rat recombinant neurolysin (P42676 38-704): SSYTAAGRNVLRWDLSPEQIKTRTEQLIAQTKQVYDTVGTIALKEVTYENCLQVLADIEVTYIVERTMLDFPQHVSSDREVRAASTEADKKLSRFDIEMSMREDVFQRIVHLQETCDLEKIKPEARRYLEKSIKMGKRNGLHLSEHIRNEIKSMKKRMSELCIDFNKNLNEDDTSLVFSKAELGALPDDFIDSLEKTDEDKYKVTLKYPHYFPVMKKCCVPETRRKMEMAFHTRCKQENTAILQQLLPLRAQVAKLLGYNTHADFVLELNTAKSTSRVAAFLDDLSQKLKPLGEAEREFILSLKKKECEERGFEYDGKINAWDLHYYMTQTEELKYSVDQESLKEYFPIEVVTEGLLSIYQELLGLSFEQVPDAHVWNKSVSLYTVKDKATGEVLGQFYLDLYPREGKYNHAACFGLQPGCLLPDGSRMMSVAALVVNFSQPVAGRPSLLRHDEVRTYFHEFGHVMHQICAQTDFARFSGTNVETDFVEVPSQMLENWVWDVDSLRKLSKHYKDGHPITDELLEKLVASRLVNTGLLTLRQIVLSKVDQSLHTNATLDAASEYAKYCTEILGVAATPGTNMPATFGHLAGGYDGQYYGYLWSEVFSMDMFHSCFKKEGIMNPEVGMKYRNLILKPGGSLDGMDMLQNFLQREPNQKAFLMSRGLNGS
In short: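 In-house recombinant rat Nln (0.5 nM) was preincubated 10 min at 37 °C with test compound (10 or 30 µM), then given bradykinin (20 µM) for a further 10 min at 37 °C. BK-(1–5) was quantified by LC–MS/MS (water/acetonitrile with 0.1% formic acid gradient, column 40 °C) as a peak-area ratio to internal standard; n = 3.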

human NEP = human NEP (Homo sapiens, UniProt P08473); assay: Peptidase selectivity: neprilysin, fluorogenic substrate; type: biochemical; details: eight-point concentration–response up to 300 μM; substrate 10 μM
Sequence of human NEP (P08473 whole entry): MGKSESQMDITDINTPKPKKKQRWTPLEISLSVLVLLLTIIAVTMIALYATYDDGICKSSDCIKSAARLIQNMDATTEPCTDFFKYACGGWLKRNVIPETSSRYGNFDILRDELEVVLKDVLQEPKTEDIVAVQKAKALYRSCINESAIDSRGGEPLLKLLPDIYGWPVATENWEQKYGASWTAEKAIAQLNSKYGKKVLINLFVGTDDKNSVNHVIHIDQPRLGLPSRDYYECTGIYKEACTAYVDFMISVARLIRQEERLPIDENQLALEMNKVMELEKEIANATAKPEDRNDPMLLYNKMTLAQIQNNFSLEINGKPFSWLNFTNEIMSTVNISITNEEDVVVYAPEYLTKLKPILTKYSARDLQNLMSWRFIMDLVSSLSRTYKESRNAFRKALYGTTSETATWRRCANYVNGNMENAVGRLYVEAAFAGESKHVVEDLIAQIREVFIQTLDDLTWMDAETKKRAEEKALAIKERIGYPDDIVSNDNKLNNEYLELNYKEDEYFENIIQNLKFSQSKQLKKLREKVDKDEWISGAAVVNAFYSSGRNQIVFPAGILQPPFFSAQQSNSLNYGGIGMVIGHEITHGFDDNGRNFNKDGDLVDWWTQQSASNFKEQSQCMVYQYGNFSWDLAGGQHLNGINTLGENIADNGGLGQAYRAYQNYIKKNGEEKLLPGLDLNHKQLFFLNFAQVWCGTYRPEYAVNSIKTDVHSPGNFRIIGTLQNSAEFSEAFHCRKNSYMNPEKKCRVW

[5] = Brain protein binding, rapid equilibrium dialysis; type: in vitro ADME; details: mouse, mouse brain homogenate (dilution factor D = 5)
In short: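 Mouse brain homogenate spiked to 500 ng/mL final (from a 10 µg/mL aqueous dilution of DMSO solution) was dialysed against DPBS across an 8 kDa cutoff membrane for 4 h at 37 °C with 250 rpm orbital shaking. Both chambers were sampled and quantified by LC–MS/MS. fu,d = receiver/donor, corrected to undiluted fu with D = 5. Done in triplicate.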

human ACE2 = human ACE2 (Homo sapiens, UniProt Q9BYF1); assay: Peptidase selectivity: ACE2, fluorogenic substrate; type: biochemical; details: eight-point concentration–response up to 300 μM; substrate 10 μM
Sequence of human ACE2 (Q9BYF1 18-805): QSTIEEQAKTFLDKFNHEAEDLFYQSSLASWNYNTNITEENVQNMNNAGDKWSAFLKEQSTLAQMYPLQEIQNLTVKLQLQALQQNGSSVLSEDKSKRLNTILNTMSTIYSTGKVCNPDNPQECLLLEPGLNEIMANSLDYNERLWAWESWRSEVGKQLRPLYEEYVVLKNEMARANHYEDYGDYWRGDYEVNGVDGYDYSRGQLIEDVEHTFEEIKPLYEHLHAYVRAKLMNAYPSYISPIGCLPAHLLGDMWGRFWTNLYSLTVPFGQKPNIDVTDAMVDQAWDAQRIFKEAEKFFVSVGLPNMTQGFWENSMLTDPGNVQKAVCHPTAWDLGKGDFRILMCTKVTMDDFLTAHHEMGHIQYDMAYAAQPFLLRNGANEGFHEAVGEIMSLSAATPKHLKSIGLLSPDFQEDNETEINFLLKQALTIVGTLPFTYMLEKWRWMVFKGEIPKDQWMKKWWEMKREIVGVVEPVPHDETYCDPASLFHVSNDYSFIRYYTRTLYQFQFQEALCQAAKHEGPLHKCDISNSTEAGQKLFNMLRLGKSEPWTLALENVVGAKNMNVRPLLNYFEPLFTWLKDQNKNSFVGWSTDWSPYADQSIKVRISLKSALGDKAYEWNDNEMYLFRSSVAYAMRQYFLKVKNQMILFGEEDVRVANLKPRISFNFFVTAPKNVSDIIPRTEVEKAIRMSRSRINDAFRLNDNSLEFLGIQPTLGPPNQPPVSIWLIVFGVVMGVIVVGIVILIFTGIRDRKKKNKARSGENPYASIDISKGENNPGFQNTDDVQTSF
In short: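 Recombinant human ACE2 was tested in artificial CSF at 37 °C with a 10 min preincubation of enzyme and test compound (from 30–50 mM DMSO stocks). Mca-Ala-Pro-Lys(Dnp) (10 µM) started the reaction, and fluorescence (320 nm excitation, 405 nm emission) was followed continuously for 20 min; n = 4.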

human TOP = human TOP (Homo sapiens, UniProt P52888); assay: Peptidase selectivity: thimet oligopeptidase, fluorogenic substrate; type: biochemical; details: eight-point concentration–response up to 300 μM; substrate 15 μM
Sequence of human TOP (P52888 whole entry): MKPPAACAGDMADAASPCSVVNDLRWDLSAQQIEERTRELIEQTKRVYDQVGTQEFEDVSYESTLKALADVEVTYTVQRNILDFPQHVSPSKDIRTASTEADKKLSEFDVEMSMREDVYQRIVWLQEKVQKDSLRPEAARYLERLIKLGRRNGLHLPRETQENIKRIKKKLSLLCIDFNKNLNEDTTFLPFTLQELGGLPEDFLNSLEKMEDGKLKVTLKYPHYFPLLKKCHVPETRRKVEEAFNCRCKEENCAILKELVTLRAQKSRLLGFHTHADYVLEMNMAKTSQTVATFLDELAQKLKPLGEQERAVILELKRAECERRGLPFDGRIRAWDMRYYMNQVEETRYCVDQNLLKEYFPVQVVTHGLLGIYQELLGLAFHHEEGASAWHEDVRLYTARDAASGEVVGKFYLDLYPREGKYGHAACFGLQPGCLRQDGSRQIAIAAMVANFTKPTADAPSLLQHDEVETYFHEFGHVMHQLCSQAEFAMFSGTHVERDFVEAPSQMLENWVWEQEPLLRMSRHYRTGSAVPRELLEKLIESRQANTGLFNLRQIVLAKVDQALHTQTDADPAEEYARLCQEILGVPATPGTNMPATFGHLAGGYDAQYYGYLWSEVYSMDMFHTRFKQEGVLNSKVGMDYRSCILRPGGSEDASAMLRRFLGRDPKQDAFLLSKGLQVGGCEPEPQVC

[6] = 100% = normal enzyme turnover, mean of n = 4, 95% CI in parentheses

Sequence of recombinant rat Nln (P42676 38-704): as the sequence (P42676 38-704) above

Question: Which Papp A→B at 120 min, 10 μg/mL ([1]; CD-1, mouse) does the source give for `N[C@@H](Cc1c[nH]cn1)C(=O)N[C@@H](Cc1c[nH]c2ccccc12)C(=O)O` [Compound 4, His–Trp] here?
Answer: Its Papp A→B at 120 min, 10 μg/mL is 5.33 ×10⁻⁶ cm/s.

Question: Which “Amax, maximum % activation achieved (95% CI)” value (from here on “Amax … (95% CI)”) (recombinant rat Nln) does the source give for `N[C@@H](Cc1c[nH]cn1)C(=O)NCc1ccc(OC(F)(F)F)cc1` [Compound 5p, (S)-2-Amino-3-(1H-imidazol-4-yl)-N-(4-(trifluoromethoxy)-benzyl)propanamide] here?
Answer: The value was 310 (287.2 to 336.1) %.

Question: Which “Amax … (95% CI)” value (recombinant rat Nln) does the source give for `N[C@H](Cc1c[nH]cn1)C(=O)NCc1ccc(OC(F)(F)F)cc1` [Compound 5q, (R)-2-Amino-3-(1H-imidazol-4-yl)-N-(4-(trifluoromethoxy)-benzyl)propanamide] here?
Answer: Its value is 337.1 (312 to 364.9) %.

Question: With `N[C@@H](Cc1c[nH]cn1)C(=O)NCc1ccc(SC(F)(F)F)cc1` [Compound 5r, (S)-2-Amino-3-(1H-imidazol-4-yl)-N-(4-((trifluoromethyl)thio)-benzyl)propanamide] as the compound, how does the “Amax … (95% CI)” value (recombinant rat Nln) read?
Answer: The value was 287.5 (277.4 to 298.4) %.

Question: With `N[C@H](Cc1c[nH]cn1)C(=O)NCc1ccc(SC(F)(F)F)cc1` [Compound 5s, (R)-2-Amino-3-(1H-imidazol-4-yl)-N-(4-((trifluoromethyl)thio)-benzyl)propanamide] as the compound, how does the “Amax … (95% CI)” value (recombinant rat Nln) read?
Answer: Its value is 251.5 (233.7 to 271.3) %.

Question: Which “Amax … (95% CI)” value (recombinant rat Nln; [6]) does the source give for `N[C@@H](Cc1c[nH]cn1)C(=O)Nc1ccccc1` [Compound 6a, (S)-2-Amino-3-(1H-imidazol-4-yl)-N-phenylpropanamide] here?
Answer: Its value is 466.6 (402.3 to 579.7) %.

Question: Which “Amax … (95% CI)” value (recombinant rat Nln; [6]) does the source give for `N[C@H](Cc1c[nH]cn1)C(=O)Nc1ccccc1` [Compound 6b, (R)-2-Amino-3-(1H-imidazol-4-yl)-N-phenylpropanamide] here?
Answer: The value was 440.3 (414.9 to 470.4) %.

Question: With `N[C@@H](Cc1c[nH]cn1)C(=O)NCCCc1ccccc1` [Compound 7a, (S)-2-Amino-3-(1H-imidazol-4-yl)-N-(3-phenylpropyl)-propanamide] as the compound, how does the “Amax … (95% CI)” value (recombinant rat Nln; [6]) read?
Answer: Its value is 288.1 (273.6 to 303.8) %.

Question: For `N[C@H](Cc1c[nH]cn1)C(=O)NCCCc1ccccc1` [Compound 7b, (R)-2-Amino-3-(1H-imidazol-4-yl)-N-(3-phenylpropyl)-propanamide], which “Amax … (95% CI)” value (recombinant rat Nln; [6]) is on record?
Answer: The value was 281.8 (269.9 to 294.5) %.

Question: Which “Amax … (95% CI)” value (recombinant rat Nln; [6]) does the source give for `N[C@@H](Cc1c[nH]cn1)C(=O)NCCCCc1ccccc1` [Compound 8a, (S)-2-Amino-3-(1H-imidazol-4-yl)-N-(4-phenylbutyl)-propanamide] here?
Answer: Its value is 328 (309 to 351) %.

Question: With `N[C@H](Cc1c[nH]cn1)C(=O)NCCCCc1ccccc1` [Compound 8b, (R)-2-Amino-3-(1H-imidazol-4-yl)-N-(4-phenylbutyl)-propanamide] as the compound, how does the “Amax … (95% CI)” value (recombinant rat Nln; [6]) read?
Answer: The value was 233.8 (215.9 to 254.8) %.

Question: For `N[C@@H](Cc1c[nH]cn1)C(=O)NCCc1c[nH]c2ccccc12` [Compound 9d, (S)-N-(2-(1H-Indol-3-yl)ethyl)-2-amino-3-(1H-imidazol-4-yl)-propanamide], which Papp A→B at 120 min, 10 μg/mL ([1]; CD-1 (source of the primary astrocytes), mouse) is on record?
Answer: The Papp A→B at 120 min, 10 μg/mL was 17.8 ×10⁻⁶ cm/s.

Question: What about the “increase in BBB permeability / brain penetration over hit compounds 1 and 4” value [2] of the same compound?
Answer: Its value is 4–5 fold.

Question: What about the “effect on catalytic activity of ACE” value [3] of the same compound?
Answer: The value was “inhibition of ACE at high concentration”.

Question: And the “hydrolysis of BK by Nln, formation of BK-(1–5)” value [4]?
Answer: The value was “enhanced hydrolysis of BK”.

Question: And the “hydrolysis of NT by Nln, formation of NT-(1–10)” value [4]?
Answer: Its value is “hydrolysis of NT by Nln was also enhanced”.

Question: And the “effect on catalytic activity of NEP” value (human NEP)?
Answer: The value was “None of the three compounds showed appreciable inhibition”.

Question: What about the fraction unbound at 4 h, 500 ng/mL [5] of the same compound?
Answer: The fraction unbound at 4 h, 500 ng/mL was 0.14 ± 0.012.

Question: What about the “effect on catalytic activity of ACE2” value (human ACE2) of the same compound?
Answer: The value was “inhibition of ACE2 at high concentrations”.

Question: And the “effect on catalytic activity of TOP” value (human TOP)?
Answer: Its value is “only exhibited inhibition at concentrations approaching 300 μM”.

Question: For `N[C@H](Cc1c[nH]cn1)C(=O)NCCc1c[nH]c2ccccc12` [Compound 9e, (R)-N-(2-(1H-Indol-3-yl)ethyl)-2-amino-3-(1H-imidazol-4-yl)-propanamide], which “Amax … (95% CI)” value (recombinant rat Nln; [6]) is on record?
Answer: Its value is 132 (122.5 to 143.6) %.

Question: What about the “Amax … (95% CI)” value (recombinant rat Nln; 100% = normal enzyme turnover, mean of n = 4, 95% CI in parentheses, listed as D-9e) of the same compound?
Answer: Its value is 132%.

Question: For `N[C@@H](Cc1c[nH]cn1)C(=O)NCCc1ccc2ccccc2c1` [Compound 9f, (S)-2-Amino-3-(1H-imidazol-4-yl)-N-(2-(naphthalen-2-yl)ethyl)-propanamide], which “Amax … (95% CI)” value (recombinant rat Nln) is on record?
Answer: The value was 323.7 (310.3 to 337.9) %.

Question: Which “Amax … (95% CI)” value (recombinant rat Nln) does the source give for `N[C@H](Cc1c[nH]cn1)C(=O)NCCc1ccc2ccccc2c1` [Compound 9g, (R)-2-Amino-3-(1H-imidazol-4-yl)-N-(2-(naphthalen-2-yl)ethyl)-propanamide] here?
Answer: Its value is 339.8 (325.4 to 355.4) %.

Question: With `N[C@@H](Cc1c[nH]cn1)C(=O)NCc1ccc2ccccc2c1` [Compound 10a, (S)-2-Amino-3-(1H-imidazol-4-yl)-N-(naphthalen-2-ylmethyl)-propanamide] as the compound, how does the “Amax … (95% CI)” value (recombinant rat Nln; [6]) read?
Answer: Its value is 210.9 (191.7 to 231.9) %.

Question: For `N[C@H](Cc1c[nH]cn1)C(=O)NCc1ccc2ccccc2c1` [Compound 10b, (R)-2-Amino-3-(1H-imidazol-4-yl)-N-(naphthalen-2-ylmethyl)-propanamide], which “Amax … (95% CI)” value (recombinant rat Nln; [6]) is on record?
Answer: Its value is 197.5 (184.9 to 214.8) %.

Question: Which “increase in BBB permeability / brain penetration over hit compounds 1 and 4” value [2] does the source give for `N[C@@H](Cc1c[nH]cn1)C(=O)NCc1cccc2ccccc12` [Compound 10c, (S)-2-Amino-3-(1H-imidazol-4-yl)-N-(naphthalen-1-ylmethyl)-propanamide] here?
Answer: Its value is 4–5 fold.

Question: And the “effect on catalytic activity of ACE” value [3]?
Answer: Its value is “no inhibition at the maximum concentration tested”.

Question: What about the “hydrolysis of BK by Nln, formation of BK-(1–5)” value [4] of the same compound?
Answer: Its value is “enhanced hydrolysis of BK”.

Question: And the “hydrolysis of NT by Nln, formation of NT-(1–10)” value [4]?
Answer: Its value is “hydrolysis of NT by Nln was also enhanced”.

Question: What about the “effect on catalytic activity of NEP” value (human NEP) of the same compound?
Answer: Its value is “None of the three compounds showed appreciable inhibition”.

Question: And the “effect on catalytic activity of ACE2” value (human ACE2)?
Answer: The value was “no inhibition up to 300 μM”.

Question: And the “effect on catalytic activity of TOP” value (human TOP)?
Answer: The value was “No appreciable inhibition”.

Question: And the “Amax … (95% CI)” value (recombinant rat Nln; [6])?
Answer: The value was 264 (256.3 to 272.6) %.

Question: What about the “increase in potency over the least active hit” value (recombinant rat Nln; A50 ratio) of the same compound?
Answer: Its value is over 30 fold.

Question: What about the “increase in potency over the most active hit” value (recombinant rat Nln; A50 ratio) of the same compound?
Answer: The value was over 10 fold.

Question: Which “Amax … (95% CI)” value (recombinant rat Nln; [6]) does the source give for `N[C@H](Cc1c[nH]cn1)C(=O)NCc1cccc2ccccc12` [Compound 10d, (R)-2-Amino-3-(1H-imidazol-4-yl)-N-(naphthalen-1-ylmethyl)-propanamide] here?
Answer: The value was 343 (325.2 to 363.5) %.

Question: Which “Amax … (95% CI)” value (recombinant rat Nln; [6]) does the source give for `N[C@H](Cc1c[nH]cn1)C(=O)Nc1cccc2cccnc12` [Compound 11b, (R)-2-Amino-3-(1H-imidazol-4-yl)-N-(quinolin-8-yl)propanamide] here?
Answer: The value was 288.3 (274.3 to 303.3) %.

Question: And the “mean Amax of the two enantiomers” value (recombinant rat Nln; mean over L and D enantiomer)?
Answer: The value was 285%.

Question: Which results are given for “(S)-tert-Butyl(1-((2-(1H-indol-3-yl)ethyl)amino)-3-(1H-imidazol-4-yl)-1-oxopropan-2-yl)carbamate [Compound 9b]”?
Answer: Nln activation, result in words (recombinant rat Nln): ameliorates activity; Amax, maximum % activation achieved (95% CI) (recombinant rat Nln; [6]): Inactive; A50, half maximal activation concentration (95% CI) (recombinant rat Nln; recombinant rat Nln, QFS […] μM, 37 °C, mean of n = 4, 95% CI in parentheses): Inactive

Question: With “N-(2-(1H-Indol-3-yl)ethyl)-3-(1H-imidazol-4-yl)propanamide [Compound 9c]” as the compound, how does the “A50, half maximal activation concentration (95% CI)” value (recombinant rat Nln) read?
Answer: Its value is “Inactive”.

Question: And the “Amax … (95% CI)” value (recombinant rat Nln)?
Answer: The value was “Inactive”.

Question: And the “Nln activation, result in words” value (recombinant rat Nln)?
Answer: The value was “complete amelioration of activity; also recorded: ameliorates activity”.
